# How the values were obtained:
# [1] = Cytotoxicity against mouse EAC cells in aerobic condition by trypan blue exclusion assay; assay type: functional, cell-based; details: Ehrlich
# Procedure, shortened: (§1)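 EAC cells aspirated from ascitic fluid of pre-inoculated female Swiss albino mice, suspended at 2.5×10⁶ cells/ml. Compounds freshly diluted in DMSO, 0.1 ml added per tube. Parallel aerobic and anaerobic tube sets; anaerobic tubes gassed with N₂ throughout. Incubation 2 h, then centrifugation. Trypan blue exclusion with haemocytometer counts; % viability = unstained cells/total cells × 100. DMSO-only negative control.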
# [2] = Cytotoxicity against mouse EAC cells in hypoxic condition by trypan blue exclusion assay; assay type: functional, cell-based; details: Ehrlich
# Procedure, shortened: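 EAC suspension (2.5×10⁶ cells/ml, from ascitic fluid of pre-inoculated female Swiss albino mice) exposed 2 h to DMSO-dissolved compounds over 1–100 µg/ml, in air or under continuous N₂. Viability by trypan blue exclusion, haemocytometer counts. IC50 taken as the concentration causing 50% mortality in net cell numbers.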
# [3] = Cytotoxicity against mouse EAC cells in aerobic condition assessed as cell viability at 100 ug/ml after 2 hrs by trypan blue exclusion assay; assay type: functional; details: Ehrlich, read-out: Activity; procedure, shortened: as §1
# [4] = Cytotoxicity against mouse EAC cells in hypoxic condition assessed as cell viability at 100 ug/ml after 2 hrs by trypan blue exclusion assay; assay type: functional; details: Ehrlich, read-out: Activity; procedure, shortened: as §1
# [5] = Cytotoxicity against mouse EAC cells in aerobic condition assessed as cell viability at 50 ug/ml after 2 hrs by trypan blue exclusion assay; assay type: functional; details: Ehrlich, read-out: Activity; procedure, shortened: as §1
# [6] = Cytotoxicity against mouse EAC cells in hypoxic condition assessed as cell viability at 50 ug/ml after 2 hrs by trypan blue exclusion assay; assay type: functional; details: Ehrlich, read-out: Activity; procedure, shortened: as §1
# [7] = Cytotoxicity against mouse EAC cells in aerobic condition assessed as cell viability at 25 ug/ml after 2 hrs by trypan blue exclusion assay; assay type: functional; details: Ehrlich, read-out: Activity; procedure, shortened: as §1
# [8] = Cytotoxicity against mouse EAC cells in hypoxic condition assessed as cell viability at 25 ug/ml after 2 hrs by trypan blue exclusion assay; assay type: functional; details: Ehrlich, read-out: Activity; procedure, shortened: as §1
# [9] = Cytotoxicity against mouse EAC cells in aerobic condition assessed as cell viability at 10 ug/ml after 2 hrs by trypan blue exclusion assay; assay type: functional; details: Ehrlich, read-out: Activity; procedure, shortened: as §1
# [10] = Cytotoxicity against mouse EAC cells in hypoxic condition assessed as cell viability at 10 ug/ml after 2 hrs by trypan blue exclusion assay; assay type: functional; details: Ehrlich, read-out: Activity; procedure, shortened: as §1
# [11] = Cytotoxicity against mouse EAC cells in aerobic condition assessed as cell viability at 5 ug/ml after 2 hrs by trypan blue exclusion assay; assay type: functional; details: Ehrlich, read-out: Activity; procedure, shortened: as §1
# [12] = Cytotoxicity against mouse EAC cells in hypoxic condition assessed as cell viability at 5 ug/ml after 2 hrs by trypan blue exclusion assay; assay type: functional; details: Ehrlich, read-out: Activity; procedure, shortened: as §1
# [13] = Cytotoxicity against mouse EAC cells in aerobic condition assessed as cell viability at 1 ug/ml after 2 hrs by trypan blue exclusion assay; assay type: functional; details: Ehrlich, read-out: Activity; procedure, shortened: as §1
# [14] = Cytotoxicity against mouse EAC cells in hypoxic condition assessed as cell viability at 1 ug/ml after 2 hrs by trypan blue exclusion assay; assay type: functional; details: Ehrlich, read-out: Activity; procedure, shortened: as §1
# [15] = Ratio of IC50 for mouse EAC cells in aerobic condition to IC50 for mouse EAC cells in hypoxic condition
# Ehrlich = assay: Cytotoxicity against mouse EAC cells in hypoxic condition assessed as concentration required for 1% cell survival
# HepG2 = assay: Growth inhibition of human HepG2 cells after 48 hrs by SRB assay; assay type: functional, cell-based; details: HepG2, 48 h
# Procedure, shortened: (§2)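 Cells plated at 10⁴ per well and allowed 24 h to attach. Compounds dissolved in DMSO were added at 0.1, 2.5, 5 and 10 µg/ml and incubated 48 h at 37 °C under 5% CO₂. Cells were then fixed, washed and stained with sulforhodamine B, and colour intensity was read on an ELISA reader.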
# U-251 = assay: Growth inhibition of human U251 cells after 48 hrs by SRB assay; assay type: functional, cell-based; details: U-251, 48 h; procedure, shortened: as §2
Compound,HCR (IC50 air/IC50 hypoxia ratio) [15],IC50 (HepG2) [µg/mL],IC50 (U-251) [µg/mL],IC50 [1] [µg/mL],IC50 [2] [µg/mL],viability at 100 µg/mL [3] [%],viability at 100 µg/mL [4] [%],viability at 50 µg/mL [5] [%],viability at 50 µg/mL [6] [%],viability at 25 µg/mL [7] [%],viability at 25 µg/mL [8] [%],viability at 10 µg/mL [9] [%],viability at 10 µg/mL [10] [%],viability at 5 µg/mL [11] [%],viability at 5 µg/mL [12] [%],viability at 1 µg/mL [13] [%],viability at 1 µg/mL [14] [%],Potency (Ehrlich) [µg/mL]
Cc1c(C(=O)N=[N+]=[N-])[n+]([O-])c2cc(Cl)ccc2[n+]1[O-],> 1,,,> 100,> 100,81.8,59.1,91.2,70.3,98,84.2,98,88.3,98,92.6,100,99.3,> 100
COc1ccc2c(c1)[n+]([O-])c(C(=O)N=[N+]=[N-])c(C)[n+]2[O-],> 8,3.61,> 10,> 100,12.5,56,1.3,77.9,6.2,80.7,11.3,83.9,58.3,99,81.1,94.5,94.5,90
CNc1c(C#N)[n+]([O-])c2cc(Cl)ccc2[n+]1[O-],> 1,4.75,> 10,> 100,> 100,89,72,82.7,81.4,94,90.6,96.7,92.7,96,96,100,99.5,> 100
CCOc1ccc(/N=C/c2c(-c3ccccc3)[n+]([O-])c3ccc(OC)cc3[n+]2[O-])cc1,> 1.4,0.77,> 10,> 100,70,84.1,30.5,91.1,64.9,92.3,84.4,95.4,92.9,99,97,99.3,99.3,> 100
COc1ccc(NC(=O)Nc2c(C)[n+]([O-])c3ccc(OC)cc3[n+]2[O-])cc1,,6,> 10,,,,,,,,,,,,,,,
COc1ccc2c(c1)[n+]([O-])c(NC(=O)OC(C)C)c(C)[n+]2[O-],> 1,6,> 10,> 100,> 100,87.7,63.2,92.6,76.2,97,82.3,99,90.4,99,91.9,100,94.8,> 100
Nc1n[n+]([O-])c2ccccc2[n+]1[O-] [TIRAPAZAMINE],,56.6,71.2,,,,,,,,,,,,,,,
CCOc1ccc(NCc2nc3cc(OC)ccc3[n+]([O-])c2-c2ccccc2)cc1,> 1,4.95,> 10,> 100,> 100,85,80.7,93.3,87,97.6,95,96.3,98,98.6,99,100,100,> 100

# Second part, led by results:
HCR (IC50 air/IC50 hypoxia ratio) [15],IC50 (HepG2) [µg/mL],IC50 (U-251) [µg/mL],Compound,IC50 [1] [µg/mL],IC50 [2] [µg/mL],viability at 100 µg/mL [3] [%],viability at 100 µg/mL [4] [%],viability at 50 µg/mL [5] [%],viability at 50 µg/mL [6] [%],viability at 25 µg/mL [7] [%],viability at 25 µg/mL [8] [%],viability at 10 µg/mL [9] [%],viability at 10 µg/mL [10] [%],viability at 5 µg/mL [11] [%],viability at 5 µg/mL [12] [%],viability at 1 µg/mL [13] [%],viability at 1 µg/mL [14] [%],Potency (Ehrlich) [µg/mL]
> 40,5.69,> 10,CC(=O)N(C(C)=O)c1c(C#N)[n+]([O-])c2cc(Cl)ccc2[n+]1[O-],> 100,2.5,77.7,0,78.9,1.3,80.7,3,83.9,12.6,99,30.3,99.6,75.4,22
> 7.4,,,N#Cc1c(N)[n+]([O-])c2ccc(Cl)cc2[n+]1[O-],> 100,13.5,94,5,94.3,43.5,95,65.1,97.3,71.3,98.8,87.8,100,94,> 100
,> 10,> 10,Cc1c(NC(=O)OC(C)C)[n+]([O-])c2cc(Cl)ccc2[n+]1[O-],,,92,90.6,96.4,96.3,97,96,98.3,97.3,98.8,98.3,100,100,
10,0.5,> 10,COc1ccc(NC(=O)Nc2c(C)[n+]([O-])c3ccc(Cl)cc3[n+]2[O-])cc1,100,10,54.6,5.3,73.3,10.3,79.2,24.2,83,50.2,98,73.3,99.6,86.7,> 100

# — ChEMBL document CHEMBL1177836, “New quinoxaline 1, 4-di-N-oxides: anticancer and hypoxia-selective therapeutic agents” (Eur J Med Chem, 2010)
